Test results published in ChEMBL document CHEMBL1152949, “Synthesis and biological evaluation of febrifugine analogues as potential antimalarial agents” (Bioorg Med Chem, 2009).
Converted amounts (≈) assume the structure as drawn.

What was measured:
[1] = test system: Plasmodium berghei; experiment: Antimalarial activity against Plasmodium berghei infected ICR mice (Mus musculus) daily oral or subcutaneous dose for 8 days by Thompson test; conditions: for ED50: Plasmodium berghei, po or sc, 192 h
[2] = Toxicity in Plasmodium berghei infected ICR mice (Mus musculus) dosed intraperitoneally once daily for 4 days by Thompson test; format: organism-based; conditions: in vivo, ip
[3] = Therapeutic index, ratio of MTD for Plasmodium berghei infected ICR mice (Mus musculus) to MCD for Plasmodium berghei; conditions: read-out: TI
[4] = test system: Plasmodium falciparum; experiment: Antiplasmodial activity after 48 hrs against chloroquine-resistant Plasmodium falciparum W2 in human erythrocytes by [3H]hypoxanthine uptake; format: functional, organism-based
How it was run: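 Chloroquine-resistant W2 P. falciparum grown in RPMI 1640 with 6% human erythrocytes and 10% human serum, under 5% CO2, 5% O2, 90% N2 at 37°C. Sensitivity tested by semi-automated micro-dilution. [3H]hypoxanthine incorporation measured across compound concentrations, and IC50 derived from it.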

SMILES	MCD [1] [mg/kg]	ED50 [1] [mg/kg]	MTD at 96 h [2] [mg/kg]	selectivity ratio [3]	IC50 [4] [ng/mL]
CCN(CC)CCCC(C)Nc1ccnc2cc(Cl)ccc12 (stereo not drawn) [CHLOROQUINE]	40	4.5	240		
O=C(C[C@H]1NCC[C@@H]1O)Cn1cnc2cnccc2c1=O	6.6	1.2	338	51	0.31 (≈ 1.08 nM)
O=C(C[C@H]1NCC[C@@H]1O)Cn1cnc2cccc(C(F)(F)F)c2c1=O	4.7	0.74	335	71	0.23 (≈ 0.647 nM)
O=C(C[C@H]1NCC[C@@H]1O)Cn1cnc2ccccc2c1=O	8.4	1.6	144	17	0.56 (≈ 1.95 nM)
O=C(C[C@H]1NCC[C@@H]1O)Cn1cnc2ccc(F)c(F)c2c1=O	8.9	1.7	379	43	0.4 (≈ 1.24 nM)
O=C(C[C@H]1NCC[C@@H]1O)Cn1cnc2ccc(C(F)(F)F)cc2c1=O	7.9	1.5	440	56	0.28 (≈ 0.788 nM)
COc1ccc2c(=O)n(CC(=O)C[C@H]3NCC[C@@H]3O)cnc2c1	5.6	1.7	55	10	0.62 (≈ 1.95 nM)
O=C(C[C@H]1NCC[C@@H]1OCc1ccccc1)Cn1cnc2cccnc2c1=O	0.77	0.14	102	132	0.14 (≈ 0.37 nM)
O=C(C[C@H]1NCC[C@@H]1O)Cn1cnc2cccc(F)c2c1=O	7.1	1	399	56	0.29 (≈ 0.95 nM)
O=C(C[C@H]1NCC[C@@H]1O)Cn1cnc2ccc(F)cc2c1=O	6.8	1.1	425	63	0.26 (≈ 0.852 nM)
O=C(C[C@H]1NCC[C@@H]1O)Cn1cnc2cccnc2c1=O	3.1	0.44	345	111	0.12 (≈ 0.416 nM)
CC(C)(C)c1ccc2ncn(CC(=O)C[C@H]3NCC[C@@H]3O)c(=O)c2c1	42	10	504	12	3.4 (≈ 9.9 nM)
CC(C)(C)c1cccc2ncn(CC(=O)C[C@H]3NCC[C@@H]3O)c(=O)c12	39	8.7	429	11	2.9 (≈ 8.44 nM)
O=C(C[C@@H]1NCCC[C@H]1O)Cn1cnc2ccccc2c1=O [FEBRIFUGINE]	12	2.3	35	3	0.76 (≈ 2.52 nM)
O=C(C[C@H]1NCC[C@@H]1O)Cn1cnc2ncccc2c1=O	5.9	1.3	439	74	0.34 (≈ 1.18 nM)
O=C(C[C@H]1NCC[C@@H]1O)Cn1cnc2ccncc2c1=O	2.9	0.49	310	107	0.14 (≈ 0.486 nM)
O=C(C[C@H]1NCC[C@@H]1OCc1ccccc1)Cn1cnc2cccc(C(F)(F)F)c2c1=O	0.69	0.12	88	128	0.19 (≈ 0.427 nM)
COc1cccc2c(=O)n(CC(=O)C[C@H]3NCC[C@@H]3O)cnc12	4.9	1.5	51	10	0.57 (≈ 1.8 nM)
